Measurements taken from article PMC11549336 (Communications Biology, 2024).

Molecular target: recombinant Plk1 PBD (Plk1 367-603aa) (Homo sapiens, UniProt P53350)
Assay: Peptide binding assay by isothermal titration calorimetry
Conditions: ITC; listed as pT600/pT608 peptide
In short: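 Protein and peptides were dialysed against 50 mM NaP, 150 mM NaCl, 0.5 mM TCEP, pH 7.5, with concentrations set by A280. ITC at 25 °C, 750 rpm stirring. […] Buffer-only controls subtracted; data fitted to a single-site model.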

Chain of recombinant Plk1 PBD (Plk1 367-603aa) (P53350 367-603): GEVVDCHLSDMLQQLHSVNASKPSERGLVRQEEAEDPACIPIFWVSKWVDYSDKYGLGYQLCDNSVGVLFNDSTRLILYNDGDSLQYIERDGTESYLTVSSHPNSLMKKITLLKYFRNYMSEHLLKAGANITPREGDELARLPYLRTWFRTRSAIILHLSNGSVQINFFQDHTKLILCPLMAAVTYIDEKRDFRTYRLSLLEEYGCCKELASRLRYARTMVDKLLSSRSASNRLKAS

binding of peptide to recombinant Plk1 PBD, in words: could not detect any interaction
Substance: FRNVpTICPNPEDpTCDFARA [BubR1^596-614 (FRNVpTICPNPEDpTCDFARA)]
